Measurements reported in ChEMBL document CHEMBL1938354 (Eur J Med Chem, 2012).
Calls of active or inactive are those of the source. No cut-off for these calls is given here.

Key:
Homo sapiens = organism: Homo sapiens; assay: Selectivity ratio of IC50 for human recombinant N-terminus His6-tagged AKR1B1 to IC50 for human recombinant N-terminus His6-tagged AKR1B10
Summary of the method: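 IC50 values for purified recombinant AKR1B1 and AKR1B10 were each determined at 25 °C in 0.1 M potassium phosphate, pH 7.4, with 0.1 mM NADPH and 0.2 mM pyridine-3-aldehyde, by NADPH absorbance at 340 nm. Each IC50 is the mean of at least three determinations. The ratio is AKR1B1 IC50 over AKR1B10 IC50.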

[1] = biological target: Aldo-keto reductase family 1 member B1 (Homo sapiens, UniProt P15121); assay: Inhibition of human recombinant N-terminus His6-tagged AKR1B1 expressed in Escherichia coli BL21 DE3 assessed as pyridine-3-aldehyde reduction by spectrometric analysis
[2] = biological target: T1, Aldo-keto reductase family 1 member B10 (Homo sapiens, UniProt O60218); assay: Inhibition of human recombinant N-terminus His6-tagged AKR1B10 expressed in Escherichia coli BL21 DE3 assessed as pyridine-3-aldehyde reduction by spectrometric analysis
Summary of the method: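 Purified recombinant 6-His AKR1B10 was assayed at 25 °C in 0.1 M potassium phosphate, pH 7.4, with 0.1 mM NADPH and 0.2 mM pyridine-3-aldehyde. Reductase rate was followed as NADPH absorbance change at 340 nm. IC50 is the mean of at least three determinations.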
Target sequence in this assay (O60218 whole entry): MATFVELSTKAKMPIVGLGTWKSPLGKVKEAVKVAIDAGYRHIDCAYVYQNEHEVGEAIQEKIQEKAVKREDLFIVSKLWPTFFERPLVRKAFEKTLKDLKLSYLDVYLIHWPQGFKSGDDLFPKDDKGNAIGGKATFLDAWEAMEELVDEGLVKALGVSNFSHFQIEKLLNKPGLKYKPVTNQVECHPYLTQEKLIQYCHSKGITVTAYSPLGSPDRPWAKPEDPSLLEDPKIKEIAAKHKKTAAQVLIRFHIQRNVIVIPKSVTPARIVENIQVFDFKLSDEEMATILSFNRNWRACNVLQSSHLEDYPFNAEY

HeLa [3] = assay: Growth inhibition of human HeLa cells at 0.2 uM by trypan blue dye exclusion assay; type: functional, cell-based
U-937 [4] = assay: Growth inhibition of AKR1B10-overexpressing human U937 cells at 1 uM by trypan blue dye exclusion assay; type: functional, cell-based
Summary of the method: (§1)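 U937 cells were transiently transfected with pGW1 plasmid carrying AKR1B10 cDNA and resuspended in fresh growth medium. They were seeded at 5 × 10⁴ cells/ml and treated with inhibitor for 0, 24, 48 and 72 h. Viable cells were counted by trypan blue exclusion.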

HeLa [5] = assay: Cytotoxicity against human HeLa cells after 24 hrs by trypan blue dye exclusion assay; type: functional; conditions: read-out: LD50 (the source's name)
[6] = biological target: T1, Aldo-keto reductase family 1 member B10; assay: Competitive inhibition at human recombinant N-terminus His6-tagged AKR1B10 expressed in Escherichia coli BL21 DE3 assessed as inhibition of NADP+ linked geraniol oxidation by fluorescence analysis
Target sequence in this assay (O60218 whole entry): as above

U-937 [7] = assay: Growth inhibition of human U937 cells at 0.2 uM by trypan blue dye exclusion assay; type: functional, cell-based
[8] = biological target: Aldo-keto reductase family 1 member B10 (Homo sapiens, UniProt O60218, Q114T); assay: Competitive inhibition at human recombinant N-terminus His6-tagged AKR1B10 Gln114Thr mutant expressed in Escherichia coli BL21 DE3 assessed as inhibition of NADP+ linked geraniol oxidation by fluorescence analysis
Aldo-keto reductase family 1 member B10 (Homo sapiens, UniProt O60218, Q114T), sequence (O60218 whole entry Q114T): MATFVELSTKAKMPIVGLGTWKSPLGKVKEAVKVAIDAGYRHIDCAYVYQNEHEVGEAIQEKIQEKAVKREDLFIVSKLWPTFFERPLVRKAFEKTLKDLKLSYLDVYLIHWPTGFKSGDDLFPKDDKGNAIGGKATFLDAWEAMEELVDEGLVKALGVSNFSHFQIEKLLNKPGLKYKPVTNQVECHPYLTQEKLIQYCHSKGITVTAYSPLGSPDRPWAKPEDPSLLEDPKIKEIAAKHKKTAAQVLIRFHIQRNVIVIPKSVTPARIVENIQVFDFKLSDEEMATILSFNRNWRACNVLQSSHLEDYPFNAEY

[9] = biological target: T1, Aldo-keto reductase family 1 member B10; assay: Inhibition of AKR1B10-mediated farnesal metabolism in human HeLa cells preincubated for 2 hrs measured after 6 hrs following [1-14C]farnesol addition; type: cell-based
Summary of the method: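 HeLa cells were transfected with pGW1-AKR1B10 and pretreated with inhibitor at a range of concentrations for 2 h. They were then incubated with [1-¹⁴C]farnesol for 6 h, and reduction of the resulting farnesal was analysed. Percent inhibition is the mean of duplicate experiments.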
Target sequence in this assay (O60218 whole entry): as the sequence (O60218 whole entry) above

[10] = biological target: Aldo-keto reductase family 1 member B10 (Homo sapiens, UniProt O60218, F123A); assay: Competitive inhibition at human recombinant N-terminus His6-tagged AKR1B10 Phe123Ala mutant expressed in Escherichia coli BL21 DE3 assessed as inhibition of NADP+ linked geraniol oxidation by fluorescence analysis
Aldo-keto reductase family 1 member B10 (Homo sapiens, UniProt O60218, F123A), sequence (O60218 whole entry F123A): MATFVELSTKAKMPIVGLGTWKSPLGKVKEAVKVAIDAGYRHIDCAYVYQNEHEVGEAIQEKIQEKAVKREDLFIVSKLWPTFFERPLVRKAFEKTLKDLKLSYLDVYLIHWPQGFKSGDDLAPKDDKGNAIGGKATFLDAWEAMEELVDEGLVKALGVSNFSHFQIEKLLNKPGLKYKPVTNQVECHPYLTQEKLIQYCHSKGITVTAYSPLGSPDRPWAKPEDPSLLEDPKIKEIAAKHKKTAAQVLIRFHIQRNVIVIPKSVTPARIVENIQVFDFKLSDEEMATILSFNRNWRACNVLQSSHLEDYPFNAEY
Summary of the method: (§2)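 Recombinant wild-type or mutant AKR1B10 with N-terminal 6-His tag was expressed in E. coli BL21(DE3) pLysS and purified to homogeneity. The Phe123Ala mutant was made by site-directed mutagenesis. Kinetics used NADP+-linked geraniol oxidation, read by NADPH fluorescence (ex 340/em 455 nm) at 25 °C. Five substrate concentrations (0.5–5 × Km) were run with saturating coenzyme. Ki is the mean of at least three determinations.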

[11] = biological target: T2, Aldo-keto reductase family 1 member A1 (Homo sapiens) (UniProt P14550); assay: Inhibition of human AKR1A1 at 30 uM
T2 sequence (whole entry): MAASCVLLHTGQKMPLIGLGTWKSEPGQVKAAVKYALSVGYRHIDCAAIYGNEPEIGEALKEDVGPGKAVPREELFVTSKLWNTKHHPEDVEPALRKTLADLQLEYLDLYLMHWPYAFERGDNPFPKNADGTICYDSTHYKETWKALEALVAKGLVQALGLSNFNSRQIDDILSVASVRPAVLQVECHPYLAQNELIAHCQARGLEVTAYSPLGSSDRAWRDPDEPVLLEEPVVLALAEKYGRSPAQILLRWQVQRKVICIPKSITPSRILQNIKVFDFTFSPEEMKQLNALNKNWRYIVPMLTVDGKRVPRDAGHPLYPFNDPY

U-937 [12] = assay: Growth inhibition of AKR1B10-overexpressing human U937 cells at 0.2 uM by trypan blue dye exclusion assay; type: functional, cell-based; summary of the method: as §1
[13] = biological target: T1, Aldo-keto reductase family 1 member B10; conditions: HeLa, 0.2 uM
Target sequence in this assay (O60218 whole entry, looked up): as the sequence (O60218 whole entry) above

[14] = biological target: Aldo-keto reductase family 1 member B10 (Homo sapiens, UniProt O60218, S304A); assay: Competitive inhibition at human recombinant N-terminus His6-tagged AKR1B10 Ser304Ala mutant expressed in Escherichia coli BL21 DE3 assessed as inhibition of NADP+ linked geraniol oxidation by fluorescence analysis
Aldo-keto reductase family 1 member B10 (Homo sapiens, UniProt O60218, S304A), sequence (O60218 whole entry S304A): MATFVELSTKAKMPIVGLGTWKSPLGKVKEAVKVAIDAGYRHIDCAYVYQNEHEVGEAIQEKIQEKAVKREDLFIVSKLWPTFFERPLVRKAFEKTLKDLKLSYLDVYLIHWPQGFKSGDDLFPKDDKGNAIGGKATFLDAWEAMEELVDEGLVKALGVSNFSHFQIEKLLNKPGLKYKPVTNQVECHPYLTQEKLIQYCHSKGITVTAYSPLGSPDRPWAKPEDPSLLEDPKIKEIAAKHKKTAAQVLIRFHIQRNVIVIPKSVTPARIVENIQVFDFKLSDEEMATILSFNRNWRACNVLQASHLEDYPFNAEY

[15] = biological target: T1, Aldo-keto reductase family 1 member B10; assay: Competitive inhibition at human recombinant N-terminus His6-tagged AKR1B10 expressed in Escherichia coli BL21 DE3 assessed as inhibition of NADP+ linked geraniol oxidation by fluorescence analysis; summary of the method: as §2
Target sequence in this assay (O60218 whole entry): as the sequence (O60218 whole entry) above

[16] = biological target: Aldo-keto reductase family 1 member B10 (Homo sapiens, UniProt O60218, Q303S); assay: Competitive inhibition at human recombinant N-terminus His6-tagged AKR1B10 Gln303Ser mutant expressed in Escherichia coli BL21 DE3 assessed as inhibition of NADP+ linked geraniol oxidation by fluorescence analysis
Aldo-keto reductase family 1 member B10 (Homo sapiens, UniProt O60218, Q303S), sequence (O60218 whole entry Q303S): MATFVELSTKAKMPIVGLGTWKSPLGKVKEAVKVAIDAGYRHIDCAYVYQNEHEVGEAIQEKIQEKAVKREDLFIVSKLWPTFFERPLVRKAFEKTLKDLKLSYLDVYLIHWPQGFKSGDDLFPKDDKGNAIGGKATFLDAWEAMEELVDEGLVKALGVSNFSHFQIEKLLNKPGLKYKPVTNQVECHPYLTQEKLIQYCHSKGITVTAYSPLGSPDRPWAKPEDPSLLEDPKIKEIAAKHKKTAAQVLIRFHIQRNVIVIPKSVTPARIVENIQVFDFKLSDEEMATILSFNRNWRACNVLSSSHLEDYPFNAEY

[17] = biological target: Aldo-keto reductase family 1 member B10 (Homo sapiens, UniProt O60218, Q303S/V301L); assay: Competitive inhibition at human recombinant N-terminus His6-tagged AKR1B10 Val301Leu/Gln303Ser double mutant expressed in Escherichia coli BL21 DE3 assessed as inhibition of NADP+ linked geraniol oxidation by fluorescence analysis
Aldo-keto reductase family 1 member B10 (Homo sapiens, UniProt O60218, Q303S/V301L), sequence (O60218 whole entry V301L/Q303S): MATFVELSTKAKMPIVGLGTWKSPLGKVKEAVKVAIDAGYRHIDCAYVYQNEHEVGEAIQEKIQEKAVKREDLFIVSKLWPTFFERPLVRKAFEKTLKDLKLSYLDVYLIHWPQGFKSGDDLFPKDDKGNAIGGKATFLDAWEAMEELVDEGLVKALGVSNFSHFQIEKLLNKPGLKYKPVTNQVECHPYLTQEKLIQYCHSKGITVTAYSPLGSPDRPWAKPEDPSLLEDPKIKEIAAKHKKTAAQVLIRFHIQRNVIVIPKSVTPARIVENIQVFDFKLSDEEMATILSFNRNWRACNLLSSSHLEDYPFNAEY

[18] = biological target: Aldo-keto reductase family 1 member B10 (Homo sapiens, UniProt O60218, V301L); assay: Competitive inhibition at human recombinant N-terminus His6-tagged AKR1B10 Val301Leu mutant expressed in Escherichia coli BL21 DE3 assessed as inhibition of NADP+ linked geraniol oxidation by fluorescence analysis
Aldo-keto reductase family 1 member B10 (Homo sapiens, UniProt O60218, V301L), sequence (O60218 whole entry V301L): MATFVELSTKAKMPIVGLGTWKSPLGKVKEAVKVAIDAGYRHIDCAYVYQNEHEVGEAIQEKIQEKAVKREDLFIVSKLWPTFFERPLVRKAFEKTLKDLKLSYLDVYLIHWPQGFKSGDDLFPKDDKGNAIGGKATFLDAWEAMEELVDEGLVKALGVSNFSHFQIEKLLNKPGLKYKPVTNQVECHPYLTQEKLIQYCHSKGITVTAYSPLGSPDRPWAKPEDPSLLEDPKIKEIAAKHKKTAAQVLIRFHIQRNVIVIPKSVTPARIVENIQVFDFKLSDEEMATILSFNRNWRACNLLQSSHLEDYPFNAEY

[19] = biological target: Aldo-keto reductase family 1 member B10 (Homo sapiens, UniProt O60218, W220Y); assay: Competitive inhibition at human recombinant N-terminus His6-tagged AKR1B10 Trp220Tyr mutant expressed in Escherichia coli BL21 DE3 assessed as inhibition of NADP+ linked geraniol oxidation by fluorescence analysis
Aldo-keto reductase family 1 member B10 (Homo sapiens, UniProt O60218, W220Y), sequence (O60218 whole entry W220Y): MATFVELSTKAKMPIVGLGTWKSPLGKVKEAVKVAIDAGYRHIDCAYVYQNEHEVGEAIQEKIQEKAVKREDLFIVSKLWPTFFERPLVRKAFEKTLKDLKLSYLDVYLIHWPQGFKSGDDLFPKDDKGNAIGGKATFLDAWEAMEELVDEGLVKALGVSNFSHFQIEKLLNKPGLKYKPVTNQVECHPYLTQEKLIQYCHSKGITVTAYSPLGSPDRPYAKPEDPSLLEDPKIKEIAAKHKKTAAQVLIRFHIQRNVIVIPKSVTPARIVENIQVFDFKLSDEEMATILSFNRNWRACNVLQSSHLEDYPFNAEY

| SMILES | Ratio IC50 (Homo sapiens) | IC50 [1] | IC50 [2] | further results |
| --- | --- | --- | --- | --- |
| O=C(/C=C/c1cccc(O)c1)OCCc1ccccc1 | 4 | 73 µM | 19 µM | – |
| O=C(/C=C/c1ccc(O)c(O)c1)O[C@@H]1C[C@](O)(C(=O)O)C[C@@H](O)[C@H]1O (relative stereo) [CHLOROGENIC ACID] | – | – | 7.9 µM | – |
| O=C(/C=C/c1ccc(O)c(O)c1)O[C@@H]1[C@H](O)C[C@@](O)(C(=O)O)C[C@H]1OC(=O)/C=C/c1ccc(O)c(O)c1 (relative stereo) | – | – | 0.24 µM | – |
| COc1cc(O)ccc1/C=C/C(=O)OCCc1ccc(O)cc1 | 229 | 3.2 µM | 0.014 µM | – |
| COc1cc(O)ccc1/C=C/C(=O)OCCc1ccccc1O | 558 | 9.5 µM | 0.017 µM | – |
| CC(C)OC(=O)/C=C/c1ccc(O)cc1 [ISOPROPYL 3-(4-HYDROXYPHENYL)ACRYLATE] | 7 | 6.1 µM | 0.92 µM | – |
| CC(C)=CCc1cc(/C=C/C(=O)O)cc(CC=C(C)C)c1O [ARTEPILLIN] | – | 23 µM | 53 µM | – |
| COc1cc(O)ccc1/C=C/C(=O)OCCc1cccc(O)c1 | 562 | 7.3 µM | 0.013 µM | – |
| O=C(/C=C/c1ccccc1)OCCc1ccccc1 [PHENETHYL CINNAMATE] | 1 | 23 µM | 18 µM | – |
| O=C(/C=C/c1ccc(O)c(O)c1)OCc1ccccc1 [BENZYL CAFFEATE] | 2 | 0.4 µM | 0.21 µM | – |
| COc1cc(O)ccc1/C=C/C(=O)OCCCc1ccc(O)cc1 | 478 | 11 µM | 0.023 µM | – |
| O=C(/C=C/c1ccc(O)cc1)OCCCc1ccccc1 | 52 | 1.1 µM | 0.021 µM | – |
| COc1cc(O)ccc1/C=C/C(=O)OCCCc1ccccc1 | 688 | 11 µM | 0.016 µM | – |
| O=C(/C=C/c1ccc(O)c(O)c1)OCCc1ccccc1 [CAFFEIC ACID PHENETHYL ESTER] | 7 | 0.57 µM | 0.08 µM | growth inhibition (GI) (HeLa [3]): inactive; growth inhibition (GI) (U-937 [4]): Active; CC50 (HeLa [5]): 56 µM; Ki [6]: 0.046 µM; growth inhibition (GI) (U-937 [7]): inactive |
| COc1cc(O)ccc1/C=C/C(=O)OCCCc1ccccc1O | 766 | 6.9 µM | 0.009 µM | – |
| COc1cc(O)ccc1/C=C/C(=O)OCCc1ccccc1 | 554 | 7.2 µM | 0.013 µM | – |
| O=C(O)/C=C/c1ccc(O)c(O)c1 [CAFFEIC ACID] | – | – | 90 µM | – |
| O=C(/C=C/c1ccc(O)c(O)c1)O[C@@H]1C[C@](O)(C(=O)O)C[C@@H](OC(=O)/C=C/c2ccc(O)c(O)c2)[C@H]1O (relative stereo) | – | 0.088 µM | 0.13 µM | – |
| O=C(/C=C/c1ccc(O)cc1)OCCc1ccccc1 | 31 | 2.2 µM | 0.069 µM | – |
| COc1cc(O)ccc1/C=C/C(=O)OCCCc1cccc(O)c1 | 790 | 4.9 µM | 0.0062 µM | Ki [8]: 0.0076 µM; IC50 [9]: 0.3 µM; Ki [10]: 0.0051 µM; inhibition [11]: inactive; growth inhibition (GI) (U-937 [12]): Active; inhibition [13]: Active; growth inhibition (GI) (HeLa [3]): inactive; CC50 (HeLa [5]): 36 µM; Ki [14]: 0.0035 µM; Ki [15]: 0.0026 µM; Ki [16]: 0.0071 µM; Ki [17]: 0.023 µM; Ki [18]: 0.0058 µM; Ki [19]: 0.015 µM; growth inhibition (GI) (U-937 [7]): inactive |
| O=C(/C=C/c1ccc(O)cc1)OCc1ccccc1 | 17 | 2.2 µM | 0.13 µM | – |
| O=C(/C=C/c1cccc(O)c1)OCCCc1ccccc1 | 13 | 41 µM | 3.1 µM | – |
| CC(C)=CCc1cc(/C=C/C(=O)O)ccc1O [DRUPANIN] | – | 38 µM | 49 µM | – |
| O=C(O)/C=C/c1ccc(O)cc1 [COUMARIC ACID] | – | 76 µM | 63 µM | – |
